Positions of bridges follow the written chain, without caps; N, C: chain ends. Non-standard residues stand in square brackets, D forms with d. Residues, ends and D or L forms follow the SMILES beside them. Mpa = O=C(O)CCS
Legend:
[1] = biological target: T1, Oxytocin receptor (Rattus norvegicus) (UniProt P70536); assay: Activity at oxytocin receptor in rat uterus in presence of Mg2+; type: tissue-based
T1 sequence (whole entry): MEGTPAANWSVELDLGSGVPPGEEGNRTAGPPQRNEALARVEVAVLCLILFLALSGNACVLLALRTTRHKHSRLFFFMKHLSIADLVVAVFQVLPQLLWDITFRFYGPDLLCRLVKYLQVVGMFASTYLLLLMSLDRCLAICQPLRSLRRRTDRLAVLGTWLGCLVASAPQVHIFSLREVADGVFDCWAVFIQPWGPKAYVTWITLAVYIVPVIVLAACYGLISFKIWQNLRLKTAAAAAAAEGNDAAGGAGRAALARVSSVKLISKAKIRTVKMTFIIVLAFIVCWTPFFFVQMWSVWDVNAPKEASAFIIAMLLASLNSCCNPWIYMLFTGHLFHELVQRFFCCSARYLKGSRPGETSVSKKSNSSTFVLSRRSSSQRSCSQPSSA

Rattus norvegicus [2] = species: Rattus norvegicus; assay: Antidiuretic activity in rat; type: functional, Urine
Rattus norvegicus [3] = species: Rattus norvegicus; assay: Ratio of antidiuretic activity in rat to vasopressor activity in rat; design: species or system Urine
In short: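 Antidiuretic and vasopressor potencies were each expressed in units/mg from rat assays. The A/P value is the antidiuretic potency divided by the vasopressor potency.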

Rattus norvegicus [4] = species: Rattus norvegicus; assay: Vasopressor activity in rat; type: organism-based; details: in vivo
[5] = Retardation factor of the compound by silica gel thin-layer chromatography
[6] = biological target: T1, Oxytocin receptor (Rattus norvegicus); assay: Activity at oxytocin receptor in rat uterus; type: tissue-based

Row | SMILES | Activity [1] | Activity (Rattus norvegicus [2]) | Ratio (Rattus norvegicus [3]) | Activity (Rattus norvegicus [4]) | Rf [5] | Activity [6]
1 | N=C(N)NCCC[C@H](NC(=O)[C@@H]1CCCN1C(=O)[C@@H]1CSSC[C@H](N)C(=O)N[C@@H](Cc2ccc(O)cc2)C(=O)N[C@@H](Cc2ccccc2)C(=O)N[C@@H](CCC(N)=O)C(=O)N[C@@H](CC(N)=O)C(=O)N1)C(=O)NCC(N)=O [VASOPRESSIN] | 25.5 U/mg | 323 U/mg | 1 |  |  | 
2 | NC(=O)CC[C@@H]1NC(=O)[C@H](Cc2ccccc2)NC(=O)[C@H](Cc2ccc(O)cc2)NC(=O)CCSSC[C@@H](C(=O)N2CCC[C@H]2C(=O)N[C@H](CCCN=C(N)N)C(=O)NCC(N)=O)NC(=O)[C@H](CC(N)=O)NC1=O (stereo in doubt; 4) [DESMOPRESSIN] |  | 1390 U/mg | 4 | 346 U/mg | 0.18 | 
3 | N=C(N)NCCC[C@@H](NC(=O)[C@@H]1CCCN1C(=O)[C@@H]1CSSCCC(=O)N[C@@H](Cc2ccc(O)cc2)C(=O)N[C@@H](Cc2ccccc2)C(=O)N[C@@H](CCC(N)=O)C(=O)N[C@@H](CC(N)=O)C(=O)N1)C(=O)NCC(N)=O (stereo in doubt; 4) | 66 U/mg |  |  |  |  | 47 U/mg
4 | C[C@@H](O)[C@@H]1NC(=O)[C@H](Cc2ccccc2)NC(=O)[C@H](Cc2ccc(O)cc2)NC(=O)CCSSC[C@@H](C(=O)N2CCC[C@H]2C(=O)N[C@@H](CCCN=C(N)N)C(=O)NCC(N)=O)NC(=O)[C@H](CC(N)=O)NC1=O |  | 758 U/mg |  | 30 U/mg |  | 
5 | N=C(N)NCCC[C@@H](NC(=O)[C@@H]1CCCN1C(=O)[C@@H]1CSSCCC(=O)N[C@@H](Cc2ccc(O)cc2)C(=O)N[C@@H](Cc2ccccc2)C(=O)N[C@@H](CCC(N)=O)C(=O)N[C@@H](CC(N)=O)C(=O)N1)C(=O)NCC(N)=O (stereo in doubt; 6) | 2.9 U/mg |  |  |  |  | 
6 | NC(=O)CC[C@@H]1NC(=O)[C@H](Cc2ccccc2)NC(=O)[C@H](Cc2ccc(O)cc2)NC(=O)[C@@H](N)CSSC[C@@H](C(=O)N2CCC[C@H]2C(=O)N[C@H](CCCN=C(N)N)C(=O)NCC(N)=O)NC(=O)[C@H](CC(N)=O)NC1=O | 1.02 U/mg | 114 U/mg | 30 | 1.1 U/mg | 0.1 | 0.4 U/mg
7 | C[C@@H](O)[C@@H]1NC(=O)[C@H](Cc2ccccc2)NC(=O)[C@H](Cc2ccc(O)cc2)NC(=O)CCSSC[C@@H](C(=O)N2CCC[C@H]2C(=O)N[C@H](CCCNC(=N)N)C(=O)NCC(N)=O)NC(=O)[C@H](CC(N)=O)NC1=O |  | 793 U/mg |  | < 0.02 U/mg | 0.24 | 
8 | NC(=O)CC[C@@H]1NC(=O)[C@H](Cc2ccccc2)NC(=O)[C@H](Cc2ccc(O)cc2)NC(=O)CCSSC[C@@H](C(=O)N2CCC[C@H]2C(=O)N[C@H](CCCN=C(N)N)C(=O)NCC(N)=O)NC(=O)[C@H](CC(N)=O)NC1=O (stereo in doubt; 6) [DESMOPRESSIN] |  | 870 U/mg | 80 | 0.39 U/mg | 0.21 | 
9 | CC(C)[C@@H]1NC(=O)[C@H](Cc2ccccc2)NC(=O)[C@H](Cc2ccc(O)cc2)NC(=O)CCSSC[C@@H](C(=O)N2CCC[C@H]2C(=O)N[C@H](CCCNC(=N)N)C(=O)NCC(N)=O)NC(=O)[C@H](CC(N)=O)NC1=O ([Mpa]YFVNCP[dR]G-NH2; disulfide 1-6) |  | 1230 U/mg |  | < 0.01 U/mg |  | 

From ChEMBL document CHEMBL3272182 (J Med Chem, 1976)
